{"source": "paper PMC4245983", "about": "(Biochemistry, 2014)", "key": {"[1]": {"test_system": "HscA386(T212V)", "assay": "2D 1H-15N TROSY-HSQC nucleotide binding to HscA386", "design": "species or system Escherichia coli", "settings": "TED buffer lacking Mg2+, pH 7.5, 10 mM ATP", "in_short": "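0.3 mM [U-15N]-labelled NBD construct (expressed in Rosetta Blue DE3 in M9 medium with 1 g/L 15NH4Cl, 0.4 mM IPTG, 4 h). Solvent was TED buffer with 7% D2O and 0.02% sodium azide. 2D 1H–15N TROSY-HSQC spectra were taken without nucleotide and with 10 mM ATP at 25 °C, 800 MHz, and compared.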"}, "[2]": {"test_system": "HscA", "assay": "ATPase activity as a function of ATP concentration", "type": "biochemical, Escherichia coli", "settings": "for Vmax from Michaelis-Menten fit: 2–1000 μM ATP, 1 μM HscA, HMKD pH 7.3, 25 °C, n = 3; for apparent ATP binding affinity, comparison of HscA386 and HscA395: from Km comparison", "in_short": "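NBD constructs (stop codons at residue 387 or 396; DEAE then Superdex 75 purification) were used at 1 μM in HMKD (50 mM HEPES pH 7.3, 150 mM KCl, 10 mM MgCl2, 1 mM DTT), 25 °C. ATP was 2, 4, 10, 40, 100 and 1000 μM. Pi release was monitored continuously by EnzChek coupled assay at 360 nm against a Pi standard curve. Means of three replicates were fit by nonlinear Michaelis–Menten regression for Km and Vmax.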"}, "[3]": {"test_system": "HscA", "assay": "Steady-state ATPase assay of HscA variants", "type": "biochemical, Escherichia coli", "settings": "for fold increase in ATPase activity vs HscA386 / fold increase in ATPase activity vs WT HscA: 1 μM HscA, 1 mM ATP, HMKD pH 7.3, 25 °C; for fold increase in ATPase activity vs HscA386: relative to HscA386; for fold increase in ATPase activity vs WT HscA: relative to WT HscA", "in_short": "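Steady-state hydrolysis at 25 °C in HMKD (50 mM HEPES pH 7.3, 150 mM KCl, 10 mM MgCl2, 1 mM DTT) with 1 μM HscA variant and 1 mM ATP. Pi release was followed continuously by EnzChek enzyme-coupled assay at 360 nm and converted via a Pi standard curve to min–1. Three or more replicates. Linker peptide was dissolved in HMKD with 10% DMSO and added at 5–500 μM final.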"}, "[4]": {"assay": "Differential scanning fluorimetry", "type": "physicochemical", "settings": "relative to HscA386", "in_short": "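2 μM protein in 5 mM HEPES pH 7.3, 10 mM MgCl2, 10 mM KCl with 10 μM SYPRO orange, in triplicate. Heated 15–99 °C in a real-time PCR instrument; excitation 492 nm, emission 610 nm. Tm was taken where the first derivative of fluorescence reached its minimum.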"}, "[5]": {"test_system": "WT HscA", "assay": "Steady-state ATPase assay of WT HscA with HscB or IscU", "type": "biochemical, Escherichia coli", "settings": "for effect on ATPase activity of WT HscA: 50-fold molar excess of HscB or IscU, 25 °C, n = 3", "in_short": "(§1)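 HscB or IscU (50-fold molar excess, 50 μM) was added to 1 μM HscA variant (full-length WT or NBD construct). Reactions used HMKD buffer pH 7.3 with 1 mM ATP at 25 °C. Phosphate release was monitored continuously by EnzChek coupled assay at 360 nm, calibrated with a Pi standard curve. Three or more replicates.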"}, "[6]": {"test_system": "HscA386", "assay": "Steady-state ATPase assay of HscA386", "type": "biochemical, Escherichia coli", "settings": "for effect on ATPase activity of HscA386: 50:1 molar ratio (50 μM HscB or IscU), 25 °C, n = 3; for effect on ATPase activity of HscA386 by linker peptide: 5–500 μM linker peptide, 1 μM HscA386, HMKD with 10% DMSO"}, "[7]": {"test_system": "HscA389", "assay": "Steady-state ATPase assay of HscA389 with HscB or IscU", "type": "biochemical, Escherichia coli", "settings": "50:1 molar ratio (50 μM HscB or IscU), 25 °C, n = 3", "in_short": "as §1"}, "[8]": {"test_system": "HscA395", "assay": "Steady-state ATPase assay of HscA395 with HscB or IscU", "type": "biochemical, Escherichia coli", "settings": "50:1 molar ratio (50 μM HscB or IscU), 25 °C, n = 3", "in_short": "as §1"}, "[9]": {"test_system": "WT HscA", "settings": "J-domain interactions; cited from earlier work"}, "[10]": {"test_system": "IscU", "settings": "cited from earlier work"}, "[11]": {"test_system": "HscA386", "assay": "2D 1H-15N TROSY-HSQC linker peptide binding to HscA386", "design": "species or system Escherichia coli", "settings": "0.2 mM [U-15N]HscA386, 3 mM linker peptide (15-fold molar excess), TED buffer, 900 MHz"}, "[12]": {"assay": "Solubility of linker peptide", "type": "physicochemical", "settings": "TED buffer pH 7.5 without DMSO, upper limit concentration of 3 mM"}}, "note": "“Also recorded” adds a separate entry of the source."}
{"compound": "Nc1ncnc2c1ncn2[C@@H]1O[C@H](COP(=O)(O)OP(=O)(O)OP(=O)(O)O)[C@@H](O)[C@H]1O", "note": "[ATP]", "values": [{"measurement": "ATP binding in the absence of Mg2+ (TROSY-HSQC)", "setting": "[1]", "result": "nearly superimposable"}]}
{"compound": "HscA386: isolated nucleotide-binding domain (NBD) of HscA", "values": [{"measurement": "Vmax from Michaelis-Menten fit", "setting": "[2]", "result": "0.039 ± 0.001", "unit": "min^–1"}, {"measurement": "apparent ATP binding affinity, comparison of HscA386 and HscA395", "setting": "[2]", "result": "equivalent; also recorded: identical within experimental error"}]}
{"compound": "HscA389: NBD of HscA containing a short (three-amino acid) linker peptide, LLL motif", "values": [{"measurement": "fold increase in ATPase activity vs HscA386", "setting": "[3]", "result": 7, "unit": "fold"}, {"measurement": "fold increase in ATPase activity vs WT HscA", "setting": "[3]", "result": 9, "unit": "fold"}]}
{"compound": "HscA395: NBD of HscA containing the full-length (nine-amino acid) linker peptide", "values": [{"measurement": "fold increase in ATPase activity vs HscA386", "setting": "[3]", "result": 13, "unit": "fold"}, {"measurement": "fold increase in ATPase activity vs WT HscA", "setting": "[3]", "result": 17, "unit": "fold"}, {"measurement": "fold faster ATP hydrolysis than HscA386 in the presence of linker peptide", "setting": "[3]; relative to HscA386 + 500 μM linker peptide", "result": 3, "unit": "fold"}, {"measurement": "Vmax from Michaelis-Menten fit", "setting": "[2]", "result": "0.446 ± 0.016", "unit": "min^–1"}, {"measurement": "apparent ATP binding affinity, comparison of HscA386 and HscA395", "setting": "[2]", "result": "equivalent; also recorded: identical within experimental error"}, {"measurement": "basal thermostability vs HscA386", "setting": "[4]", "result": "higher than those of HscA386; also recorded: increases basal thermostability in comparison to that of HscA386"}]}
{"compound": "HscB: Hsp40-type cochaperone of HscA", "values": [{"measurement": "fold increase in ATPase activity of WT HscA", "setting": "[5]; 1 μM WT HscA with 50 μM HscB", "result": 8, "unit": "factor"}, {"measurement": "effect on ATPase activity of WT HscA", "setting": "[5]", "result": "enhanced"}, {"measurement": "effect on ATPase activity of HscA386", "setting": "[6]", "result": "not affected; also recorded: did not elicit any stimulation of ATPase activity; also recorded: neither the isolated NBD (HscA386) nor the NBD with a full interdomain liker (HscA395) was receptive to ATPase stimulation"}, {"measurement": "effect on ATPase activity of HscA389", "setting": "[7]", "result": "not affected; also recorded: did not elicit any stimulation of ATPase activity"}, {"measurement": "effect on ATPase activity of HscA395", "setting": "[8]", "result": "not affected; also recorded: did not elicit any stimulation of ATPase activity; also recorded: neither the isolated NBD (HscA386) nor the NBD with a full interdomain liker (HscA395) was receptive to ATPase stimulation"}, {"measurement": "HscB-mediated activation of full-length HscA ATPase activity", "setting": "[9]", "result": "sensitive to HscB-mediated activation of ATPase activity"}, {"measurement": "preferential binding to conformational state of IscU", "setting": "[10]", "result": "binds preferentially to the S-state"}]}
{"compound": "IscU: scaffold protein, substrate of HscA", "values": [{"measurement": "effect on ATPase activity of WT HscA", "setting": "[5]", "result": "enhanced"}, {"measurement": "effect on ATPase activity of HscA386", "setting": "[6]", "result": "no effect on the ATPase activities of any of the NBD variants; also recorded: not affected"}, {"measurement": "effect on ATPase activity of HscA389", "setting": "[7]", "result": "no effect on the ATPase activities of any of the NBD variants; also recorded: not affected"}, {"measurement": "effect on ATPase activity of HscA395", "setting": "[8]", "result": "no effect on the ATPase activities of any of the NBD variants; also recorded: not affected"}]}
{"compound": "LLLDVIPLS [linker peptide]", "values": [{"measurement": "effect on ATPase activity of HscA386 by linker peptide", "setting": "[6]", "result": "A concentration dependence was observed"}, {"measurement": "effect on ATPase activity of HscA386 by linker peptide", "setting": "[6]; listed as synthetic peptide", "result": "stimulated its ATPase activity"}, {"measurement": "binding of linker peptide to HscA386 (chemical shift perturbation)", "setting": "[11]", "result": "widespread chemical shift perturbations, including distinct broadening of some signals; also recorded: relatively weaker binding interactions; also recorded: weakly binding"}, {"measurement": "binding of linker peptide to HscA386 (chemical shift perturbation)", "setting": "[11]; listed as synthetic peptide", "result": "widespread NMR chemical shift perturbations indicative of a binding interaction"}, {"measurement": "solubility of linker peptide in TED buffer", "setting": "[12]", "result": "partially dissolved"}]}
